The text below walks through data of ChEMBL document CHEMBL4396899, “Synthesis of N-hydroxycinnamoyl amide derivatives and evaluation of their anti-oxidative and anti-tyrosinase activities” (Bioorg Med Chem, 2019).

Assay [1] can be described thus: Antioxidant activity assessed as DPPH free radical scavenging activity incubated for 30 mins in dark condition by spectrophotometric analysis. Type of assay: functional. The procedure, abridged: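 Test samples dissolved in absolute ethanol at a range of concentrations; 1 mL mixed with 1 mL 0.2 mM DPPH in ethanol, kept in the dark 30 min, absorbance read at 517 nm against an ethanol blank. L-ascorbic acid as positive control. Triplicate measurements; IC50 taken from the dose-response curve by linear regression interpolation.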
(In general: DPPH is a stable violet radical that fades when it is reduced.)

The nature of assay [2]: Antioxidant activity assessed as hydroxyl radical scavenging activity incubated for 1 hr by spectrophotometric analysis. The assay is classed as functional. The procedure, abridged: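 Phenanthroline (0.75 mM in ethanol), 0.2 M phosphate buffer pH 7.4, sample in DMSO and 0.75 mM FeSO4 (1 mL each) mixed, then 1 mL 0.01% H2O2 added. Incubated 1 h at 37 °C in a water bath, absorbance read at 536 nm. Triplicate; IC50 (mM) by regression interpolation.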

A further assay addresses T1, Tyrosinase (Agaricus bisporus, UniProt O42713).
T1 sequence (O42713 whole entry): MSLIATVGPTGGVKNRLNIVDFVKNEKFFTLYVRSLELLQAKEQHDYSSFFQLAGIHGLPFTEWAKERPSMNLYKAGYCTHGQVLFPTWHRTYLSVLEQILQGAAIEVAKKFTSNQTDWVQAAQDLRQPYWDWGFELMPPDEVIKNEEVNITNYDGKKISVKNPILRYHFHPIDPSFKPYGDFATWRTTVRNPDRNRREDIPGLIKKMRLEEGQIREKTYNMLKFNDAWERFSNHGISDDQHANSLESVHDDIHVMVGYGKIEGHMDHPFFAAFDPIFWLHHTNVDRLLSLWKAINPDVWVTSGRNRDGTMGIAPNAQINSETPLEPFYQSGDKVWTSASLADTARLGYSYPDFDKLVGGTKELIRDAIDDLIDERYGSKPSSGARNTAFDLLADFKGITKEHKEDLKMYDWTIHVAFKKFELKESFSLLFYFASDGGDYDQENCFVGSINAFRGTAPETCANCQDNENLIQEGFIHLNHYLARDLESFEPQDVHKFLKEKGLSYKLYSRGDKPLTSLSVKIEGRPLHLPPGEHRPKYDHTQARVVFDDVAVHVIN
Briefly: Inhibition of mushroom tyrosinase using […] as substrate measured after 30 mins. The procedure, abridged: (§1)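 Substrate L-tyrosine (0.507 g/L stock in HCl/0.2 M phosphate buffer pH 6.8). Inhibitor stock 1 g/L in DMSO, replaced by DMSO for the reference. Mushroom tyrosinase (200 U/mL stock in 0.2 M phosphate buffer pH 6.8) added last. Incubated 37 °C for 30 min, absorbance read at 475 nm. Percent inhibition from blank-corrected absorbances; triplicate; ferulic acid as positive control.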

Assay [3] concerns the target T2, Tyrosinase (Agaricus bisporus) (UniProt O42713).
T2 sequence (whole entry): T1 sequence (O42713 whole entry)
The experiment in a line: Inhibition of mushroom tyrosinase at 1 g/L using […] as substrate measured after 30 mins. The procedure, abridged: as §1

The source made the active and inactive calls. The calls are words filed in the database; no cut-off is given here.

On to `CCOC(=O)[C@H](C)NC(=O)/C=C/c1ccc(O)c(O)c1`, for which the IC50 (as a rule, the midpoint of a concentration-inhibition curve) in assay [1] came to 29.7 µM; in assay [2], 214 µM.
Consider `CCOC(=O)[C@H](Cc1ccccc1)NC(=O)/C=C/c1ccc(O)c(O)c1`, for which the figures for the IC50 (in assay [1]; in assay [2]; against Tyrosinase) were 33.2 µM, 292 µM and more than 29 µM, respectively.
Take `CCOC(=O)[C@H](CC(C)C)NC(=O)/C=C/c1ccc(OC(C)=O)c(OC)c1`: the IC50 in assay [1] is more than 500 µM. Moreover, the inhibition result in assay [3] is “Active”.
As to `CCOC(=O)[C@@H](NC(=O)/C=C/c1ccc(O)c(O)c1)C(C)C`, the IC50 in assay [1] was 19.6 µM; in assay [2], 348 µM.
In the case of `CCOC(=O)[C@H](CC(C)C)NC(=O)/C=C/c1ccc(O)c(OC)c1`, the IC50 in assay [1] came out at 56.1 µM. Also, in assay [3], the inhibition entry was “Active”.
For the molecule `CCOC(=O)[C@H](C)NC(=O)/C=C/c1ccc(OC(C)=O)c(OC)c1`, in assay [1], the IC50 worked out at 482 µM. Moreover, in assay [3], the inhibition entry is “Active”.
Turning to `CCOC(=O)[C@@H](NC(=O)/C=C/c1ccc(O)c(OC)c1)C(C)C`, in assay [1], the IC50 was found to be 59.6 µM. The inhibition entry in assay [3] is “Active”.
Molecule `CCOC(=O)[C@H](Cc1ccccc1)NC(=O)/C=C/c1ccc(O)c(OC)c1` showed an IC50 against Tyrosinase of less than 0.18 µM.
For `COc1cc(/C=C/C(=O)O)ccc1O` [FERULATE], the IC50 in assay [1] was found to be 35.7 µM. Also, in assay [3], the inhibition entry is “Active”.
The matching figures for `CCOC(=O)[C@H](C)NC(=O)/C=C/c1ccc(O)c(OC)c1`: 46.4 µM and “Active”.
Turning to `CCOC(=O)[C@H](CC(C)C)NC(=O)/C=C/c1ccc(O)c(O)c1`, the half-maximal inhibitory concentration (IC50) came out at 28.6 µM in assay [1] and 373 µM in assay [2].
The matching figures for `O=C(O)/C=C/c1ccc(O)c(O)c1` [CAFFEIC ACID]: 27.6 µM and 287 µM.
Turning to `CCOC(=O)CNC(=O)/C=C/c1ccc(O)c(O)c1`, the concentration for half-maximal inhibition (IC50) in assay [1] was 18.6 µM; in assay [2], 340 µM.
Turning to `COc1cc(/C=C/C(=O)O)ccc1OC(C)=O`, in assay [1], the IC50 was more than 500 µM. Besides, the inhibition result in assay [3] was “Active”.
With `CCOC(=O)[C@@H](NC(=O)/C=C/c1ccc(O)c(O)c1)[C@@H](C)CC`, the IC50 in assay [1] came out at 43.5 µM; in assay [2], 411 µM.
The matching figures for `O=C1O[C@H]([C@@H](O)CO)C(O)=C1O` [ASCORBIC ACID]: 80.9 µM and 1620 µM.
Turning to `CCOC(=O)[C@@H](NC(=O)/C=C/c1ccc(OC(C)=O)c(OC)c1)C(C)C`, the IC50 in assay [1] is more than 500 µM. Moreover, the inhibition result in assay [3] is “Active”.
